MrgX1 antag – antagonists of human MrgX1 receptor; AID 588676; 1.3% of 310,000 active; MRGX1-HEK293 calcium flux, Fluo-4, BAM8-22 antagonism; stronger effect = lower value; B-score at 10 µM; Q96LB2;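 active means calcium-response B-score plate-corrected more than 3 library SD below zero, starting fluorescence within 5 deviations, no agonist response on first addition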;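 further: peak minus trough fluorescence over baseline after final BAM8-22 challenge near maximal dose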
Target sequence (Q96LB2 whole entry, looked up): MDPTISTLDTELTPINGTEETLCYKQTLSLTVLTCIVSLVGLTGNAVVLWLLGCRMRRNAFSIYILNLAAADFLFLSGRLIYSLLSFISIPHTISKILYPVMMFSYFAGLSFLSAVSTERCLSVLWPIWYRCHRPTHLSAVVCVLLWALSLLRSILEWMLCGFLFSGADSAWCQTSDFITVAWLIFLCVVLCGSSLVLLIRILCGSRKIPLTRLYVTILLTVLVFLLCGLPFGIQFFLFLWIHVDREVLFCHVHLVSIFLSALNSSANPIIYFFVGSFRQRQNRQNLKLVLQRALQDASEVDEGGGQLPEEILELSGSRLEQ
RGS4 pot – potentiators or activators of RGS4; B-score at 10 µM; HEK293 M3R/inducible RGS4, carbachol calcium flux Fluo4; stronger effect = lower value; AID 463111; 0.92% of 310,000 active;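 active means B-score of the integrated calcium signal more than 4 SD below the library mean, with starting fluorescence not abnormally high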;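 further: negative B-score means reduced calcium response which marks RGS4 activation or potentiation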
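Material: M3R-expressing HEK293 line, RGS4 induced by doxycycline | Schedule: Overnight RGS4 induction, 30 min dye load 37 °C, 20 min compound RT | Measured by: Fluo4 fluorescence kinetic imaging of calcium | Read-out: Integrated calcium ratio converted to B score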
RGS4 inh – human RGS4 inhibition; B-score at 10 µM; AID 463165; 0.45% of 310,000 active; HEK293 M3R/RGS4 inducible, Fluo-4 calcium flux; stronger effect = higher value; triggered by carbachol at its EC20; P49798;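 active means B-score, a plate-corrected calcium signal, over three deviations above library mean, with baseline fluorescence within five deviations of library mean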;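 further: RGS4 expression induced by doxycycline in cells with stable M3 receptor; B-score is computed from the integrated fluorescence ratio over baseline after carbachol; higher B-score means a larger calcium signal and so more RGS4 inhibition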
Target sequence (P49798 whole entry, looked up): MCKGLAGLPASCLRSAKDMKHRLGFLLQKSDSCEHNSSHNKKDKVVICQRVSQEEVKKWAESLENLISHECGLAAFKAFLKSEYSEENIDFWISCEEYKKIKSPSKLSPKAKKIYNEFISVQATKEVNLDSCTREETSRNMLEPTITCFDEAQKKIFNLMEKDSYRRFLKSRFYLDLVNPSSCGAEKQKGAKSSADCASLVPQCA
MrgX1 ag – agonists of human MrgX1 receptor; Q96LB2; MrgX1-HEK293 cells, Fluo-4 calcium fluorescence, agonist mode; stronger effect = higher value; B-score at 10 µM; 0.44% of 310,000 active;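 active means calcium response B-score plate-corrected fluorescence ratio at least 3 library SD, with starting fluorescence B-score inside 5 SD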
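Test system: Stable human MrgX1 HEK293 cell line | Schedule: Overnight plating before 1 h dye loading | Read-out basis: Baseline-normalised fluorescence change ratio, B-scored | Detection: Kinetic calcium dye fluorescence, Fluo-4 NW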
MrgX1 PAM – allosterically activates human MrgX1 receptor signaling. 0.63% of 310,000 active. MrgX1-HEK293, Fluo-4 calcium flux, FDSS; stronger effect = higher value. AID 588675. Q96LB2. B-score at 10 µM;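 active means plate-corrected calcium response at least 3 library SD above typical, normal starting fluorescence, not activating the receptor alone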;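 further: compound read alongside a low EC10 to EC30 dose of BAM8-22 agonist; peak minus trough fluorescence over baseline measured at the second addition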
MrgX1 ag reconf – human MrgX1 agonism, re-confirmation screen; shares compounds with MrgX1 ag; MrgX1-HEK293, Fluo-4 calcium fluorescence, FDSS; activation, % at 10 µM; 78% of 600 active; AID 602412;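 active means calcium signal rise, corrected for plate position, at least 3 library SD high, with starting brightness within 5 such deviations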
HEK293 Ca flux – counter-screen for MrgX1 antagonists: effect in parental HEK293 cells | AID 624111 | shares compounds with MrgX1 antag | Fluo-4 calcium fluorescence, FDSS | 2% of 4,000 active | fluorescence ratio F(max-min)/F0 at 10 µM;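 active means duplicate-averaged calcium fluorescence ratio at least three times the standard deviation of buffer wells, a nonspecific response in parental cells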
HEK293 Ca counter – counter-screen for MrgX1 allosteric activators: effect in parental HEK293 cells; shares compounds with MrgX1 antag; parental HEK293 calcium flux, Fluo-4 fluorescence ratio; stronger effect = higher value; fluorescence ratio F(max-min)/F0 at 10 µM; 0.4% of 4,000 active; AID 624114;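 active means calcium fluorescence ratio, averaged over duplicates, at least 3 SD of the buffer-well ratio, meaning a nonspecific response in receptor-free cells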;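 further: untransfected parental HEK293 lacking MrgX1 used as counterscreen for MrgX1 allosteric activators; fluorescence change taken during the second addition on a kinetic imager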
HEK293 Ca cntr2 – activity in parental HEK293 cells lacking MrgX1 receptor; shares compounds with MrgX1 antag; Fluo-4 calcium fluorescence (FDSS); stronger effect = higher value; fluorescence ratio F(max-min)/F0 at 10 µM; 8.7% of 4,000 active; AID 624115;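 active means calcium fluorescence ratio at least three times the spread of buffer wells, meaning a non-specific response in parental cells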
* = called active by the depositor; i = inactive; · = no result shown. Only some compounds are listed: those with a hit (about 3.5% of all), similar ones and a draw of the others.

SMILES | MrgX1 antag | RGS4 pot | RGS4 inh | MrgX1 ag | MrgX1 PAM | MrgX1 ag reconf | HEK293 Ca flux | HEK293 Ca counter | HEK293 Ca cntr2
CCN(CC(=O)Nc1ccc(NC(C)=O)cc1)C(=O)COc1ccc2ccccc2c1 | i | i | i | i | i | · | · | · | ·
O=C(Nc1cccnc1)c1cccc(S(=O)(=O)N2CCc3ccccc32)c1 | i | i | i | i | i | · | · | · | ·
Cc1cc(C)nc(/N=C(\N)Nc2cccc(OCc3ccccc3)c2)n1 | i | i | i | 153* | i | 522.8%* | i | i | 99.9*
COc1ccccc1Nc1nccc(N(C)C)c1C#N | i | i | i | i | i | · | · | · | ·
CC1(C(=O)NC(=S)NNC(=O)c2ccncc2)CCCCC1 | i | i | i | 86.7* | i | 488.6%* | i | i | 101*
Nc1nc2ccc(S(=O)(=O)N3CCCCC3)cc2s1 | i | i | i | 42.6* | i | 255.6%* | i | i | 53.3*
Cn1c2ccccc2c(=O)c2c(=O)n(C3CCCCC3)c(-c3ccco3)nc21 | i | i | i | 90.8* | i | 589.3%* | i | i | 113*
Cc1ccc(NS(=O)(=O)c2ccc(C(=O)N3CC(C)CC(C)C3)cc2)cc1 (stereo not drawn) | i | i | i | 27.8* | i | 150.5%* | i | i | 70.9*
CCCc1nnc(NC(=O)CCC(=O)NC2CCCc3ccccc32)s1 (stereo not drawn) | i | i | i | i | i | · | · | · | ·
CCCOc1ccc(-c2csc3ncn(Cc4ccc(C(=O)O)cc4)c(=O)c23)cc1 | i | i | i | 32.2* | i | 203.9%* | i | i | i
O=C(Cc1ccc(Cl)cc1Cl)OCC(=O)N1CCN(C(=O)c2ccco2)CC1 | i | i | i | 28.7* | i | i | i | i | i
Cc1ccc(-c2nc3c(Cl)cc(Cl)cc3c(=O)n2O)cc1 | i | i | i | 105* | i | 481.9%* | i | i | 104*
CCn1c(CN2CCN(Cc3ccc(C)cc3)C(CCO)C2)nc2ccccc21 (stereo not drawn) | i | i | i | i | i | · | · | · | ·
Cc1ccc(C(=O)Nc2ccccc2C(=O)NCc2ccco2)cc1S(=O)(=O)N1CCCCC1 | i | i | i | i | i | · | · | · | ·
Cc1cc(C)nc(/N=C(\N)Nc2ccc(OCCC(C)C)cc2)n1 | i | i | i | 118* | i | 599.1%* | i | i | 124*
NC1=NC2=C(CCCC2)C2(CCCCC2)S1 | i | i | i | 31.5* | i | 160.4%* | i | i | i
COc1ccc(OC)c(S(=O)(=O)CC(O)CS(=O)(=O)c2ccccc2)c1 (stereo not drawn) | i | i | i | i | i | · | · | · | ·
O=C(NCc1cccnc1)c1ccc(COc2ccccc2Br)cc1 | i | i | i | i | i | · | · | · | ·
CCOC(=O)C(=O)NNc1ccc(Cl)cc1 | i | i | i | i | i | · | · | · | ·
CCOC(=O)C(NC(=O)c1ccccc1)(Nc1cc(C)on1)C(F)(F)F (stereo not drawn) | i | i | i | i | i | · | · | · | ·
C/C(CC(=O)Nc1ccc(Cl)cc1Cl)=N\NC(=O)c1cnccn1 | i | i | i | i | i | · | · | · | ·
CCc1nc2ccccc2n1Cc1ccc(OC)c(OC)c1 | i | i | i | 40.6* | i | i | i | i | i
Nc1n[nH]c(CO)n1 | i | i | i | i | i | · | · | · | ·
C[C@H](O)C(=O)C1=Nc2c(nc(N)[nH]c2=O)NC1 | i | · | · | i | i | · | · | · | ·
COc1ccc(Br)cc1CSC(=N)N | i | i | i | 34.1* | i | 147.8%* | i | i | i
SMILES | MrgX1 antag | RGS4 pot | RGS4 inh | MrgX1 ag | MrgX1 PAM | MrgX1 ag reconf | HEK293 Ca flux | HEK293 Ca counter | HEK293 Ca cntr2
Cc1nn(Cc2ccccc2)c2c1C(c1cccc(Cl)c1)C(C#N)=C(N)O2 (stereo not drawn) | i | i | i | 35.2* | i | 173.5%* | i | i | 46.8*
CC1CCN(C(=O)CN(Cc2ccc(F)cc2)S(C)(=O)=O)CC1 | i | i | i | i | i | · | · | · | ·
Cc1cc(C)n(-c2nc(C)nc(NCc3ccccc3)n2)n1 | i | i | i | 33.5* | i | 129.9%* | i | i | i
CCOc1c(Cl)cc(C(=O)Nc2ccccc2C(=O)O)cc1Cl | i | i | i | 48.2* | i | 77.7%* | i | i | i
CC(Oc1ccccc1)C(=O)Nc1nnc(S(=O)(=O)N(C)c2ccccc2)s1 (stereo not drawn) | i | i | i | 29* | i | 95.2%* | i | i | 45.8*
CCc1ccc(-c2csc3ncn(Cc4ccc(C(=O)O)cc4)c(=O)c23)cc1 | i | i | i | 31.4* | i | 148.8%* | i | i | i
CSc1ccc(C2NC(=O)c3c(sc4c3CCN(C)C4)N2)cc1 (stereo not drawn) | i | i | i | 27.9* | i | 100.8%* | i | i | i
Cc1cc(/C=C2\NC(=S)N(C)C2=O)ccc1N1CCCC1 | i | i | i | 90.7* | i | i | 0.295* | i | 203*
O=c1c2cc3c(nc2[nH]c(=S)n1-c1ccccc1)CCCC3 | i | i | i | i | i | · | · | · | ·
COc1ccccc1N(CC(=O)NCCSCc1ccccc1)S(C)(=O)=O | i | i | i | i | i | · | · | · | ·
CCCC(=O)C1=C(O)C(C(=O)OC)C(C)(C)CC1=Nc1ccccc1 (stereo not drawn) | i | i | i | i | i | · | · | · | ·
CCOCCCNCc1cc(Cl)cc(Cl)c1OCC | i | i | i | i | i | · | · | · | ·
c1ccc2c(c1)[nH]c1c(N3CCSCC3)ncnc12 | i | · | · | 31.7* | i | 186.1%* | i | i | i
COc1cccc(/C=C(/C(=O)OCC(=O)NCC2CCCO2)c2ccccc2)c1 (stereo not drawn) | i | i | i | i | i | · | · | · | ·
C=C(C)Cn1c(-c2ccccc2)nc2ccccc21 | i | i | i | 30.7* | i | 131.0%* | i | i | i
COC(=O)c1c(-c2cccc(C)c2)csc1NC(=O)C1CCCO1 (stereo not drawn) | i | i | i | i | i | · | · | · | ·
CCCCn1c(=O)[nH]c(=O)c2c1ncn2Cc1ccco1 | i | i | i | i | i | · | · | · | ·
